≈ marks a conversion by molar mass, not a printed value.
Columns and labels:
[1] = tested on: Vesicular stomatitis virus; assay: Antiviral activity against vesicular stomatitis virus infected HEF cell lines.; type: functional
How it was run: (§1)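 Human embryonic fibroblasts, from embryonic lung or embryonic skin-muscle, infected with the virus. Endpoint is the minimum inhibitory concentration that reduces virus-induced cytopathicity by 50%. Values are averages of at least two separate experiments.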

[2] = Antiviral activity against influenza A,H3N2 virus infected MDCK cell lines.; type: functional
CCRF-CEM = assay: Cytotoxicity against CEM cell lines.; type: functional; conditions: Homo sapiens
Human betaherpesvirus 5 = assay: Antiviral activity against HCMV virus infected HEL cell lines.; type: functional
How it was run: (§2)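 Vero (African green monkey kidney), HeLa (human epithelial) or HEL (human embryonic lung) cell monolayers infected with the virus. Readout is the minimum inhibitory concentration that reduces virus-induced cytopathicity by 50%. Values are averages of at least two separate experiments.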

[3] = Antiviral activity against influenza A,H2N2 virus infected MDCK cell lines.; type: functional
Vero = assay: Effects on cell morphology of Vero cell lines.; type: functional; conditions: Chlorocebus sabaeus
How it was run: (§3)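 HeLa (human epithelial) or Vero (African green monkey kidney) cells were examined under the microscope for changes in normal morphology. The value is the minimum concentration causing a detectable alteration, averaged from at least two separate experiments.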

HEL = assay: Inhibition of HEL cell proliferation.; type: functional; conditions: Homo sapiens
How it was run: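 Human embryonic lung fibroblasts were used for the proliferation assay. The value is the concentration that reduces cell proliferation by 50%, averaged from at least two separate experiments.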

Coxsackievirus B4 [4] = assay: Antiviral activity against Coxsackie B4 virus infected HeLa cell lines.; type: functional; conditions: Enterovirus B; how it was run: as §2
Human alphaherpesvirus 3 [5] = assay: Antiviral activity against TK+VZV virus infected HEL cell lines.; type: functional; how it was run: as §2
Influenza B virus = assay: Antiviral activity against influenza B virus infected MDCK cell lines.; type: functional
[6] = tested on: Human immunodeficiency virus 1; assay: Antiviral activity against HIV-1 virus infected CEM cell lines.; type: functional, CCRF-CEM
Human alphaherpesvirus 1 [7] = assay: Antiviral activity against HSV-1 virus infected HEF cell lines.; type: functional; how it was run: as §1
MDCK [8] = assay: Antiviral activity tested against influenza A,H1N1 virus infected MDCK cell lines.; type: functional; conditions: Canis lupus familiaris
HeLa = assay: Effects on cell morphology of HeLa cell lines.; type: functional; conditions: Homo sapiens; how it was run: as §3
Human respirovirus 3 = assay: Antiviral activity against parainfluenza 3 virus infected Vero cell lines.; type: functional; how it was run: as §2
Human alphaherpesvirus 1 [9] = assay: Antiviral activity against TK-HSV-1 virus infected HEF cell lines.; type: functional; how it was run: as §1
MDCK [10] = assay: Antiviral activity of compound was tested against morphology virus infec+ted MDCK cell lines.; type: functional; conditions: Canis lupus familiaris
HEF = assay: Effects on cell morphology of HEF cell lines.; type: functional; conditions: Homo sapiens
How it was run: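 Human embryonic skin-muscle fibroblasts were examined under the microscope for changes in normal cell morphology. The value is the minimum concentration causing a microscopically detectable alteration, averaged from at least two separate experiments.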

Vaccinia virus = assay: Antiviral activity against vaccinia virus infected HEF cell lines.; type: functional; conditions: Orthopoxvirus vaccinia; how it was run: as §1
[11] = tested on: Human immunodeficiency virus 2; assay: Antiviral activity against HIV-2 virus infected CEM cell lines.; type: functional, CCRF-CEM
Sindbis virus = assay: Antiviral activity against sindbis virus infected Vero cell lines.; type: functional; how it was run: as §2
Human alphaherpesvirus 3 [12] = assay: Antiviral activity against TK-VZV virus infected HEL cell lines.; type: functional; how it was run: as §2
Enterovirus C = assay: Antiviral activity against polio 1 virus infected HeLa cell lines.; type: functional; how it was run: as §2
[13] = tested on: Mammalian orthoreovirus 1; assay: Antiviral activity against Reo 1 virus infected vero cell lines.; type: functional; how it was run: as §2
Coxsackievirus B4 [14] = assay: Antiviral activity against Coxsackie B4 virus infected vero cell lines.; type: functional; conditions: Enterovirus B; how it was run: as §2
Semliki Forest virus = assay: Antiviral activity against Semliki forest virus infected Vero cell lines.; type: functional; how it was run: as §2
Human alphaherpesvirus 2 = assay: Antiviral activity against HSV-2 virus infected HEF cell lines.; type: functional; how it was run: as §1
[15] = tested on: Vesicular stomatitis virus; assay: Antiviral activity against vesicular stomatitis virus infected HeLa cell lines.; type: functional; how it was run: as §2

## NC1(C23CC4CC(CC(C4)C2)C3)CCCC1
[1]
  MIC50: > 10 µg/mL
[2]
  MIC50: 6 µg/mL (≈ 27.4 µM)
CCRF-CEM
  MIC50: 18 µg/mL (≈ 82.1 µM)
Human betaherpesvirus 5
  MIC50: > 20 µg/mL
[3]
  MIC50: 2.5 µg/mL (≈ 11.4 µM)
Vero
  MIC50: > 400 µg/mL
HEL
  MIC50: > 50 µg/mL
Coxsackievirus B4 [4]
  MIC50: > 40 µg/mL
Human alphaherpesvirus 3 [5]
  MIC50: > 20 µg/mL
Influenza B virus
  MIC50: 20 µg/mL (≈ 91.2 µM)
[6]
  MIC50: > 8 µg/mL
Human alphaherpesvirus 1 [7]
  MIC50: > 10 µg/mL
MDCK [8]
  MIC50: > 64 µg/mL
HeLa
  MIC50: 100 µg/mL (≈ 456 µM)
Human respirovirus 3
  MIC50: > 10 µg/mL
Human alphaherpesvirus 1 [9]
  MIC50: > 10 µg/mL
MDCK [10]
  MIC50: > 250 µg/mL
HEF
  MIC50: 40 µg/mL (≈ 182 µM)
Vaccinia virus
  MIC50: > 10 µg/mL
[11]
  MIC50: > 8 µg/mL
Sindbis virus
  MIC50: > 10 µg/mL
Human alphaherpesvirus 3 [12]
  MIC50: > 20 µg/mL
Enterovirus C
  MIC50: > 40 µg/mL
[13]
  MIC50: > 10 µg/mL
Coxsackievirus B4 [14]
  MIC50: > 10 µg/mL
Semliki Forest virus
  MIC50: > 10 µg/mL
Human alphaherpesvirus 2
  MIC50: > 10 µg/mL
[15]
  MIC50: > 40 µg/mL

## NC(=O)c1ncn([C@@H]2O[C@H](CO)[C@@H](O)[C@H]2O)n1 [RIBAVIRIN]
[1]
  MIC50: 20 µg/mL (≈ 81.9 µM)
[2]
  MIC50: 5.6 µg/mL (≈ 22.9 µM)
[3]
  MIC50: 48.7 µg/mL (≈ 199 µM)
Vero
  MIC50: > 400 µg/mL
Coxsackievirus B4 [4]
  MIC50: 10 µg/mL (≈ 40.9 µM)
Influenza B virus
  MIC50: 2.4 µg/mL (≈ 9.83 µM)
Human alphaherpesvirus 1 [7]
  MIC50: > 200 µg/mL
MDCK [8]
  MIC50: 19 µg/mL (≈ 77.8 µM)
HeLa
  MIC50: > 400 µg/mL
Human respirovirus 3
  MIC50: 150 µg/mL (≈ 614 µM)
Human alphaherpesvirus 1 [9]
  MIC50: > 200 µg/mL
MDCK [10]
  MIC50: > 250 µg/mL
HEF
  MIC50: 400 µg/mL (≈ 1640 µM)
Vaccinia virus
  MIC50: 20 µg/mL (≈ 81.9 µM)
Sindbis virus
  MIC50: > 400 µg/mL
Enterovirus C
  MIC50: 20 µg/mL (≈ 81.9 µM)
[13]
  MIC50: 70 µg/mL (≈ 287 µM)
Coxsackievirus B4 [14]
  MIC50: > 400 µg/mL
Semliki Forest virus
  MIC50: > 400 µg/mL
Human alphaherpesvirus 2
  MIC50: > 200 µg/mL
[15]
  MIC50: 20 µg/mL (≈ 81.9 µM)

## CCN1CCCC1C12CC3CC(CC(C3)C1)C2 (stereo unspecified)
[1]
  MIC50: > 100 µg/mL
[2]
  MIC50: 58 µg/mL (≈ 249 µM)
CCRF-CEM
  MIC50: 115 µg/mL (≈ 493 µM)
Human betaherpesvirus 5
  MIC50: > 50 µg/mL
[3]
  MIC50: > 14 µg/mL
Vero
  MIC50: > 400 µg/mL
HEL
  MIC50: > 50 µg/mL
Coxsackievirus B4 [4]
  MIC50: > 400 µg/mL
Human alphaherpesvirus 3 [5]
  MIC50: > 50 µg/mL
Influenza B virus
  MIC50: 60 µg/mL (≈ 257 µM)
[6]
  MIC50: > 40 µg/mL
Human alphaherpesvirus 1 [7]
  MIC50: > 100 µg/mL
MDCK [8]
  MIC50: > 34 µg/mL
HeLa
  MIC50: > 400 µg/mL
Human respirovirus 3
  MIC50: > 400 µg/mL
Human alphaherpesvirus 1 [9]
  MIC50: > 100 µg/mL
MDCK [10]
  MIC50: 250 µg/mL (≈ 1070 µM)
HEF
  MIC50: 200 µg/mL (≈ 857 µM)
Vaccinia virus
  MIC50: > 100 µg/mL
[11]
  MIC50: > 40 µg/mL
Sindbis virus
  MIC50: > 400 µg/mL
Human alphaherpesvirus 3 [12]
  MIC50: > 50 µg/mL
Enterovirus C
  MIC50: > 400 µg/mL
[13]
  MIC50: > 400 µg/mL
Coxsackievirus B4 [14]
  MIC50: > 400 µg/mL
Semliki Forest virus
  MIC50: > 400 µg/mL
Human alphaherpesvirus 2
  MIC50: > 100 µg/mL
[15]
  MIC50: > 400 µg/mL

## CC1(C)CCCN1CC12CC3CC(CC(C3)C1)C2
[1]
  MIC50: > 40 µg/mL
[2]
  MIC50: > 87 µg/mL
CCRF-CEM
  MIC50: 99 µg/mL (≈ 400 µM)
Human betaherpesvirus 5
  MIC50: > 50 µg/mL
[3]
  MIC50: 35 µg/mL (≈ 141 µM)
Vero
  MIC50: > 400 µg/mL
HEL
  MIC50: > 50 µg/mL
Coxsackievirus B4 [4]
  MIC50: > 200 µg/mL
Human alphaherpesvirus 3 [5]
  MIC50: > 50 µg/mL
Influenza B virus
  MIC50: > 100 µg/mL
[6]
  MIC50: > 40 µg/mL
Human alphaherpesvirus 1 [7]
  MIC50: > 40 µg/mL
MDCK [8]
  MIC50: > 150 µg/mL
HeLa
  MIC50: > 400 µg/mL
Human respirovirus 3
  MIC50: > 200 µg/mL
Human alphaherpesvirus 1 [9]
  MIC50: > 40 µg/mL
MDCK [10]
  MIC50: > 250 µg/mL
HEF
  MIC50: 100 µg/mL (≈ 404 µM)
Vaccinia virus
  MIC50: > 40 µg/mL
[11]
  MIC50: > 40 µg/mL
Sindbis virus
  MIC50: > 200 µg/mL
Human alphaherpesvirus 3 [12]
  MIC50: > 50 µg/mL
Enterovirus C
  MIC50: > 200 µg/mL
[13]
  MIC50: > 200 µg/mL
Coxsackievirus B4 [14]
  MIC50: > 200 µg/mL
Semliki Forest virus
  MIC50: > 200 µg/mL
Human alphaherpesvirus 2
  MIC50: > 40 µg/mL
[15]
  MIC50: 100 µg/mL (≈ 404 µM)

## NC12CC3CC(CC(C3)C1)C2 [AMANTADINE]
[3]
  MIC50: 0.8 µg/mL (≈ 5.29 µM)
MDCK [8]
  MIC50: 48 µg/mL (≈ 317 µM)
MDCK [10]
  MIC50: > 250 µg/mL

## C1CCC2(CC1)CCCN2CC12CC3CC(CC(C3)C1)C2
[1]
  MIC50: > 40 µg/mL
[2]
  MIC50: > 100 µg/mL
CCRF-CEM
  MIC50: 33 µg/mL (≈ 115 µM)
Human betaherpesvirus 5
  MIC50: > 50 µg/mL
[3]
  MIC50: > 100 µg/mL
Vero
  MIC50: > 200 µg/mL
HEL
  MIC50: > 50 µg/mL
Coxsackievirus B4 [4]
  MIC50: > 100 µg/mL
Human alphaherpesvirus 3 [5]
  MIC50: 30 µg/mL (≈ 104 µM)
Influenza B virus
  MIC50: > 100 µg/mL
[6]
  MIC50: > 20 µg/mL
Human alphaherpesvirus 1 [7]
  MIC50: > 40 µg/mL
MDCK [8]
  MIC50: > 150 µg/mL
HeLa
  MIC50: 200 µg/mL (≈ 696 µM)
Human respirovirus 3
  MIC50: > 100 µg/mL
Human alphaherpesvirus 1 [9]
  MIC50: > 40 µg/mL
MDCK [10]
  MIC50: > 250 µg/mL
HEF
  MIC50: 100 µg/mL (≈ 348 µM)
Vaccinia virus
  MIC50: > 40 µg/mL
[11]
  MIC50: > 20 µg/mL
Sindbis virus
  MIC50: > 100 µg/mL
Human alphaherpesvirus 3 [12]
  MIC50: 20 µg/mL (≈ 69.6 µM)
Enterovirus C
  MIC50: > 100 µg/mL
[13]
  MIC50: > 100 µg/mL
Coxsackievirus B4 [14]
  MIC50: > 100 µg/mL
Semliki Forest virus
  MIC50: > 100 µg/mL
Human alphaherpesvirus 2
  MIC50: > 40 µg/mL
[15]
  MIC50: 100 µg/mL (≈ 348 µM)
